In ChEMBL document CHEMBL4765273 (Eur J Med Chem, 2020):

Tested on: Influenza A virus
Assay: Antiviral activity against Influenza A virus (A/Duck/Guangdong/674/2014 (H5N6)) group-2 infected in chicken embryo fibroblast assessed as reduction in viral infection preincubated for 1 hrs followed by fibroblast infection and measured after 72 hrs by hemagglutination titre method
Type: functional, organism-based
Settings: not given

CCC(CC)O[C@@H]1C=C(C(=O)O)C[C@H](NCc2ccc([N+](=O)[O-])cc2)[C@H]1NC(C)=O and CCC(CC)O[C@@H]1C=C(C(=O)O)C[C@H](NCc2cccc([N+](=O)[O-])c2)[C@H]1NC(C)=O are the same in IC50: 2.16 µM for the first, 2.16 µM for the second.

Going from CCC(CC)O[C@@H]1C=C(C(=O)O)C[C@H](NC(=O)/C=C/c2ccc(OC)cc2)[C@H]1NC(C)=O to CCC(CC)O[C@@H]1C=C(C(=O)O)C[C@H](NC/C=C/c2ccc(OC)cc2)[C@H]1NC(C)=O, the IC50 falls from over 10 µM to 4.07 µM.

First: CCC(CC)O[C@@H]1C=C(C(=O)O)C[C@H](NCc2ccsc2)[C@H]1NC(C)=O
Second: CCC(CC)O[C@@H]1C=C(C(=O)O)C[C@H](NCc2ccc(-c3cccs3)s2)[C@H]1NC(C)=O
The IC50 of the first is 2-fold lower: 3.58 µM for the first, 7.12 µM for the second.

CCC(CC)O[C@@H]1C=C(C(=O)O)C[C@H](NS(=O)(=O)c2ccc(F)cc2)[C@H]1NC(C)=O and CCC(CC)O[C@@H]1C=C(C(=O)O)C[C@H](NC(=O)/C=C/c2cccc(C)c2)[C@H]1NC(C)=O cannot be ordered by IC50: over 10 µM for the first, over 10 µM for the second.

For CCC(CC)O[C@@H]1C=C(C(=O)O)C[C@H](NC(=O)c2ccc(-c3ccccc3)cc2)[C@H]1NC(C)=O, the IC50 was over 10 µM.

Tested on: Influenza A virus
Assay: Antiviral activity against Influenza A virus (A/goose/Guangdong/SH7/2013(H5N1)) group-1 infected in chicken embryo fibroblast assessed as reduction in viral infection preincubated for 1 hrs followed by fibroblast infection and measured after 72 hrs by hemagglutination titre method
Type: functional, organism-based
Settings: not given

CCC(CC)O[C@@H]1C=C(C(=O)O)C[C@H](NCc2ccc([N+](=O)[O-])cc2)[C@H]1NC(C)=O and CCC(CC)O[C@@H]1C=C(C(=O)O)C[C@H](NCc2cccc([N+](=O)[O-])c2)[C@H]1NC(C)=O cannot be ordered by IC50: over 10 µM for the first, over 10 µM for the second.

First: CCC(CC)O[C@@H]1C=C(C(=O)O)C[C@H](NC(=O)/C=C/c2ccc(OC)cc2)[C@H]1NC(C)=O
Second: CCC(CC)O[C@@H]1C=C(C(=O)O)C[C@H](NC/C=C/c2ccc(OC)cc2)[C@H]1NC(C)=O
The IC50 of the first is higher: over 10 µM for the first, 7.56 µM for the second. The second is the more potent here.

CCC(CC)O[C@@H]1C=C(C(=O)O)C[C@H](NCc2ccsc2)[C@H]1NC(C)=O and CCC(CC)O[C@@H]1C=C(C(=O)O)C[C@H](NCc2ccc(-c3cccs3)s2)[C@H]1NC(C)=O cannot be ordered by IC50: over 10 µM for the first, over 10 µM for the second.

CCC(CC)O[C@@H]1C=C(C(=O)O)C[C@H](NS(=O)(=O)c2ccc(F)cc2)[C@H]1NC(C)=O and CCC(CC)O[C@@H]1C=C(C(=O)O)C[C@H](NC(=O)/C=C/c2cccc(C)c2)[C@H]1NC(C)=O cannot be ordered by IC50: over 10 µM for the first, over 10 µM for the second.

For CCC(CC)O[C@@H]1C=C(C(=O)O)C[C@H](NC(=O)c2ccc(-c3ccccc3)cc2)[C@H]1NC(C)=O, the IC50 was over 10 µM.

Tested on: Influenza A virus
Assay: Antiviral activity against Influenza A virus (A/chicken/Hebei/LZF/ 2014(H5N2)) group-2 infected in chicken embryo fibroblast assessed as reduction in viral infection preincubated for 1 hrs followed by fibroblast infection and measured after 72 hrs by hemagglutination titre method
Type: functional, organism-based
Settings: not given

CCC(CC)O[C@@H]1C=C(C(=O)O)C[C@H](NCc2ccc([N+](=O)[O-])cc2)[C@H]1NC(C)=O and CCC(CC)O[C@@H]1C=C(C(=O)O)C[C@H](NCc2cccc([N+](=O)[O-])c2)[C@H]1NC(C)=O are within 1.5-fold of each other in IC50: 0.21 µM for the first, 0.24 µM for the second.

First: CCC(CC)O[C@@H]1C=C(C(=O)O)C[C@H](NC(=O)/C=C/c2ccc(OC)cc2)[C@H]1NC(C)=O
Second: CCC(CC)O[C@@H]1C=C(C(=O)O)C[C@H](NC/C=C/c2ccc(OC)cc2)[C@H]1NC(C)=O
The IC50 of the first is higher: over 10 µM for the first, 0.21 µM for the second. The second is the more potent here.

First: CCC(CC)O[C@@H]1C=C(C(=O)O)C[C@H](NCc2ccsc2)[C@H]1NC(C)=O
Second: CCC(CC)O[C@@H]1C=C(C(=O)O)C[C@H](NCc2ccc(-c3cccs3)s2)[C@H]1NC(C)=O
The IC50 of the first is 1.6-fold higher: 0.13 µM for the first, 0.083 µM for the second.

CCC(CC)O[C@@H]1C=C(C(=O)O)C[C@H](NS(=O)(=O)c2ccc(F)cc2)[C@H]1NC(C)=O and CCC(CC)O[C@@H]1C=C(C(=O)O)C[C@H](NC(=O)/C=C/c2cccc(C)c2)[C@H]1NC(C)=O cannot be ordered by IC50: over 10 µM for the first, over 10 µM for the second.

Compound CCC(CC)O[C@@H]1C=C(C(=O)O)C[C@H](NC(=O)c2ccc(-c3ccccc3)cc2)[C@H]1NC(C)=O has an IC50 of over 10 µM.

Tested on: not listed separately
Assay: Cytotoxicity against chicken embryo fibroblast assessed as reduction in cell viability after 48 hrs by CCK8 assay
Design: species or system Gallus gallus
Settings: chicken embryo fibroblasts
Outline: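 Chicken embryo fibroblasts (1×10^5 cells/mL) were cultured 24 h at 37°C, 5% CO2, washed with serum-free DMEM, then exposed to 2-fold serial compound dilutions in 1% FBS DMEM for 48 h. CCK-8 in 1% FBS DMEM was added for 90 min and absorbance read at 450 nm. CC50 was obtained by curve fitting. Blank and cell controls were included.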

CCC(CC)O[C@@H]1C=C(C(=O)O)C[C@H](NCc2ccc([N+](=O)[O-])cc2)[C@H]1NC(C)=O and CCC(CC)O[C@@H]1C=C(C(=O)O)C[C@H](NCc2cccc([N+](=O)[O-])c2)[C@H]1NC(C)=O cannot be ordered by CC50 at 48 h: over 200 µM for the first, over 200 µM for the second.

CCC(CC)O[C@@H]1C=C(C(=O)O)C[C@H](NC(=O)/C=C/c2ccc(OC)cc2)[C@H]1NC(C)=O and CCC(CC)O[C@@H]1C=C(C(=O)O)C[C@H](NC/C=C/c2ccc(OC)cc2)[C@H]1NC(C)=O cannot be ordered by CC50 at 48 h: over 200 µM for the first, over 200 µM for the second.

CCC(CC)O[C@@H]1C=C(C(=O)O)C[C@H](NCc2ccsc2)[C@H]1NC(C)=O and CCC(CC)O[C@@H]1C=C(C(=O)O)C[C@H](NCc2ccc(-c3cccs3)s2)[C@H]1NC(C)=O cannot be ordered by CC50 at 48 h: over 200 µM for the first, over 200 µM for the second.

CCC(CC)O[C@@H]1C=C(C(=O)O)C[C@H](NS(=O)(=O)c2ccc(F)cc2)[C@H]1NC(C)=O and CCC(CC)O[C@@H]1C=C(C(=O)O)C[C@H](NC(=O)/C=C/c2cccc(C)c2)[C@H]1NC(C)=O cannot be ordered by CC50 at 48 h: over 200 µM for the first, over 200 µM for the second.

With CCC(CC)O[C@@H]1C=C(C(=O)O)C[C@H](NC(=O)c2ccc(-c3ccccc3)cc2)[C@H]1NC(C)=O the CC50 at 48 h was over 200 µM.

Tested on: Influenza A virus
Assay: Antiviral activity against Influenza A virus (A/goose/Jiangsu/1306/2014 (H5N8)) group-1 infected in chicken embryo fibroblast assessed as reduction in viral infection preincubated for 1 hrs followed by fibroblast infection and measured after 72 hrs by hemagglutination titre method
Type: functional, organism-based
Settings: not given

First: CCC(CC)O[C@@H]1C=C(C(=O)O)C[C@H](NCc2ccc([N+](=O)[O-])cc2)[C@H]1NC(C)=O
Second: CCC(CC)O[C@@H]1C=C(C(=O)O)C[C@H](NCc2cccc([N+](=O)[O-])c2)[C@H]1NC(C)=O
The IC50 of the first is 1.7-fold lower: 0.42 µM for the first, 0.7 µM for the second.

Compared with CCC(CC)O[C@@H]1C=C(C(=O)O)C[C@H](NC(=O)/C=C/c2ccc(OC)cc2)[C@H]1NC(C)=O, CCC(CC)O[C@@H]1C=C(C(=O)O)C[C@H](NC/C=C/c2ccc(OC)cc2)[C@H]1NC(C)=O is 13-fold lower in IC50: 8.48 µM for the first, 0.64 µM for the second.

CCC(CC)O[C@@H]1C=C(C(=O)O)C[C@H](NCc2ccsc2)[C@H]1NC(C)=O and CCC(CC)O[C@@H]1C=C(C(=O)O)C[C@H](NCc2ccc(-c3cccs3)s2)[C@H]1NC(C)=O are within 1.5-fold of each other in IC50: 0.081 µM for the first, 0.072 µM for the second.

CCC(CC)O[C@@H]1C=C(C(=O)O)C[C@H](NS(=O)(=O)c2ccc(F)cc2)[C@H]1NC(C)=O and CCC(CC)O[C@@H]1C=C(C(=O)O)C[C@H](NC(=O)/C=C/c2cccc(C)c2)[C@H]1NC(C)=O are within 1.5-fold of each other in IC50: 4.25 µM for the first, 4.37 µM for the second.

Compound CCC(CC)O[C@@H]1C=C(C(=O)O)C[C@H](NC(=O)c2ccc(-c3ccccc3)cc2)[C@H]1NC(C)=O has an IC50 of 3.54 µM.
